Measurements reported in ChEMBL document CHEMBL1795235, “Quercetin diacylglycoside analogues showing dual inhibition of DNA gyrase and topoisomerase IV as novel antibacterial agents” (J Med Chem, 2011).
In brackets after ≈: the same amount, converted by molar mass.

Legend:
Staphylococcus aureus [1] = experiment: Antibacterial activity against vancomycin-intermediate Staphylococcus aureus Mu50 after 24 hrs by microdilution method; assay type: functional; conditions: Mu50, 24 h
Outline: (§1)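 Broth microdilution in Mueller-Hinton broth with 0.85% NaCl, inoculum about 10^5 CFU per 100 μL. Compounds were diluted in water from 25.6 mg/mL stocks to final 2-fold series of 0.062–128 μg/mL. Plates were incubated 24 h at 35 °C. MIC was the lowest concentration at which all triplicate wells were clear, from three independent determinations.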

Enterococcus [2] = experiment: Antibacterial activity against vancomycin resistant Enterococcus FN-1 after 24 hrs by microdilution method; assay type: functional; conditions: FN-1, 24 h; outline: as §1
Streptococcus pneumoniae = experiment: Antibacterial activity against Streptococcus pneumoniae R6 after 24 hrs by microdilution method; assay type: functional; conditions: R6, 24 h
Outline: (§2)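 Broth microdilution in Mueller-Hinton broth with 0.85% NaCl, inoculum about 10^5 CFU per 100 μL. Compounds diluted from 25.6 mg/mL stocks in water to 2-fold series, final 0.062–128 μg/mL. […] Three independent determinations.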

Escherichia coli = experiment: Antibacterial activity against Escherichia coli K-12 after 24 hrs by microdilution method; assay type: functional; conditions: K-12, 24 h; outline: as §2
Enterococcus [3] = experiment: Antibacterial activity against vancomycin resistant Enterococcus NCTC 12201 after 24 hrs by microdilution method; assay type: functional; conditions: NCTC 12201, 24 h; outline: as §1
Enterococcus [4] = experiment: Ratio MIC for vancomycin to compound for vancomycin-resistant Enterococcus FN-1; assay type: functional
Staphylococcus aureus [5] = experiment: Antibacterial activity against methicillin-resistant Staphylococcus aureus OM584 after 24 hrs by microdilution method; assay type: functional; conditions: OM584, 24 h; outline: as §1
Staphylococcus aureus [6] = experiment: Antibacterial activity against methicillin-susceptible Staphylococcus aureus 209P after 24 hrs by microdilution method; assay type: functional; outline: as §1
Pseudomonas aeruginosa = experiment: Antibacterial activity against Pseudomonas aeruginosa PAO1 after 24 hrs by microdilution method; assay type: functional; conditions: PAO1, 24 h; outline: as §2
Staphylococcus aureus [7] = experiment: Antibacterial activity against methicillin-resistant Staphylococcus aureus N315 after 24 hrs by microdilution method; assay type: functional; conditions: N315, 24 h; outline: as §1
Staphylococcus aureus [8] = experiment: Antibacterial activity against methicillin-resistant Staphylococcus aureus OM481 after 24 hrs by microdilution method; assay type: functional; conditions: OM481, 24 h; outline: as §1
[9] = Inhibition of Escherichia coli DNA topoisomerase 4 subunit ParC/DNA topoisomerase 4 subunit ParE-mediated decatenation of kDNA by densitometry
Outline: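 Purchased E. coli topoIV kit enzyme, one unit with 200 ng kDNA, 37 °C, 30 min. Buffer: 50 mM HEPES-KOH pH 7.6, 5 mM magnesium acetate, 100 mM potassium glutamate, 10 mM DTT, 1 mM ATP, 40% glycerol. Gel on 1.0% agarose in TAE. IC50 of decatenation from densitometry by interpolation equation, at least three determinations.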

[10] = Inhibition of Staphylococcus aureus DNA Topoisomerase 4-mediated decatenation of kDNA after 30 mins by densitometry
Outline: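 Purchased S. aureus topoIV, one unit with 200 ng kDNA, 37 °C, 30 min. Products resolved on 1.0% agarose in TAE. IC50 of decatenation from densitometry by interpolation equation, at least three determinations.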

[11] = Inhibition of Escherichia coli DNA gyrase assessed as inhibition of pBR322 supercoiling by densitometry
Outline: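 One unit of E. coli gyrase with 0.5 μg relaxed pBR322 DNA, 37 °C, 30 min. Stopped with sucrose/EDTA dye, run on 1.0% agarose in TAE. IC50 from densitometry via log-interpolation equation.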

Staphylococcus aureus [12] = experiment: Antibacterial activity against methicillin-resistant Staphylococcus aureus COL after 24 hrs by microdilution method; assay type: functional; outline: as §1
[13] = Intestinal absorption in Wistar rat at 1 mg/mL, injected into small intestine, measured after 1 hr by UV-spectrophotometric analysis; conditions: in situ, intestinal injection
[14] = Ratio IC50 for Escherichia coli DNA topoisomerase 4 ParC/DNA topoisomerase 4 subunit ParE-mediated decatenation of kDNA to IC50 for Staphylococcus aureus DNA topoisomerase 4 subunit B-mediated decatenation of kDNA
Mus musculus [15] = experiment: Toxicity in mouse at 10 mg/kg, iv administered for 4 days measured after 14 days; assay type: organism-based; set-up: dose 10 mg/kg, route intravenous; conditions: in vivo, 336 h
Mus musculus [16] = experiment: Toxicity in iv dosed mouse assessed as incidence of mortality measured 14 days post dose; assay type: organism-based; conditions: in vivo, 336 h
Outline: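 Male mice (n = 4), 15–30 g, given water only for 12 h beforehand. Dosed intravenously by tail vein in 50% PEG in saline at 10, 50 or 100 mg/kg/day for 4 days (total dose volume 20 mL/kg). Weight gain, mobility and mortality were observed up to 14 days.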

Mus musculus [17] = experiment: Toxicity in mouse at 100 mg/kg, iv administered for 4 days assessed as transient seizure like reaction measured after 10 mins of compound administration; assay type: organism-based; set-up: dose 100 mg/kg, route intravenous; conditions: in vivo
Mus musculus [18] = experiment: Toxicity in mouse at 50 mg/kg, iv administered for 4 days measured after 14 days; assay type: organism-based; set-up: dose 50 mg/kg, route intravenous; conditions: in vivo, 336 h
Mus musculus [19] = experiment: Toxicity in mouse at 100 mg/kg, iv administered for 4 days assessed as transient seizure like reaction measured after 1 day of compound administration; assay type: organism-based; set-up: dose 100 mg/kg, route intravenous; conditions: in vivo, 24 h

SMILES | MIC (Staphylococcus aureus [1]) [µg/mL] | MIC (Enterococcus [2]) [µg/mL] | MIC (Streptococcus pneumoniae) [µg/mL] | MIC (Escherichia coli) [µg/mL] | MIC (Enterococcus [3]) [µg/mL] | Ratio (Enterococcus [4]) | MIC (Staphylococcus aureus [5]) [µg/mL] | MIC (Staphylococcus aureus [6]) [µg/mL] | MIC (Pseudomonas aeruginosa) [µg/mL] | MIC (Staphylococcus aureus [7]) [µg/mL] | MIC (Staphylococcus aureus [8]) [µg/mL] | IC50 [9] [µM] | IC50 [10] [µM] | IC50 [11] [µM] | MIC (Staphylococcus aureus [12]) [µg/mL] | further results
O=C(CCc1ccc(F)cc1)Oc1cc(O)c2c(=O)c(OC(=O)CCc3ccc(F)cc3)c(-c3ccc(O)c(O)c3)oc2c1 | 32 (≈ 53.1 µM) | 64 (≈ 106 µM) | 32 (≈ 53.1 µM) | 64 (≈ 106 µM) | 32 (≈ 53.1 µM) | 2 | 16 (≈ 26.6 µM) | 64 (≈ 106 µM) | 64 (≈ 106 µM) | 16 (≈ 26.6 µM) | 16 (≈ 26.6 µM) | 6.76 | 0.29 | 0.72 | 32 (≈ 53.1 µM) | 
Cc1ccc(CCC(=O)Oc2cc(O)c3c(=O)c(OC(=O)CCc4ccc(C)cc4)c(-c4ccc(O)c(O)c4)oc3c2)cc1 | 16 (≈ 26.9 µM) | 64 (≈ 108 µM) | 32 (≈ 53.8 µM) | 64 (≈ 108 µM) | 64 (≈ 108 µM) | 2 | 32 (≈ 53.8 µM) | 64 (≈ 108 µM) | 64 (≈ 108 µM) | 32 (≈ 53.8 µM) | 32 (≈ 53.8 µM) | 8.59 | 0.44 | 1.66 | 32 (≈ 53.8 µM) | 
O=C(CCc1ccc(F)cc1)OC[C@H]1O[C@@H](Oc2c(-c3ccc(O)c(O)c3)oc3cc(O)cc(O)c3c2=O)[C@H](OC(=O)CCc2ccc(F)cc2)[C@@H](O)[C@H]1O | 0.5 (≈ 0.654 µM) | 0.25 (≈ 0.327 µM) | 0.13 (≈ 0.17 µM) | > 128 | 0.25 (≈ 0.327 µM) |  | 0.13 (≈ 0.17 µM) | 0.13 (≈ 0.17 µM) | > 128 | 0.13 (≈ 0.17 µM) | 0.13 (≈ 0.17 µM) | 9.16 | 0.22 | 0.78 | 0.5 (≈ 0.654 µM) | Fa at 1 h [13]: 76.6%; Ratio IC50 [14]: 40; Activity (Mus musculus [15]): Non-toxic; Activity (Mus musculus [16]): Non-toxic; Activity (Mus musculus [17]): Toxic; Activity (Mus musculus [18]): Non-toxic; Activity (Mus musculus [19]): Non-toxic
O=C(OC[C@H]1O[C@@H](Oc2c(-c3ccc(O)c(O)c3)oc3cc(O)cc(O)c3c2=O)[C@H](OC(=O)c2ccc(F)cc2)[C@@H](O)[C@H]1O)c1ccc(F)cc1 | 2 (≈ 2.82 µM) | 4 (≈ 5.65 µM) | 4 (≈ 5.65 µM) | > 128 | 4 (≈ 5.65 µM) |  | 2 (≈ 2.82 µM) | 4 (≈ 5.65 µM) | > 128 | 8 (≈ 11.3 µM) | 2 (≈ 2.82 µM) | 11 | 0.52 | 0.38 | 8 (≈ 11.3 µM) | 
CC(=O)OC[C@H]1O[C@@H](Oc2cc(O)c3c(=O)c(O[C@@H]4O[C@H](COC(C)=O)[C@H](OC(C)=O)[C@H](OC(C)=O)[C@H]4OC(C)=O)c(-c4ccc(O)c(O)c4)oc3c2)[C@H](OC(C)=O)[C@@H](OC(C)=O)[C@H]1OC(C)=O | 128 (≈ 133 µM) | 64 (≈ 66.5 µM) | 128 (≈ 133 µM) | > 128 | 64 (≈ 66.5 µM) | 2 | 128 (≈ 133 µM) | 128 (≈ 133 µM) | > 128 | 128 (≈ 133 µM) | 128 (≈ 133 µM) |  |  |  | > 128 | 
O=c1c(O[C@@H]2O[C@H](CO)[C@H](O)[C@H](O)[C@H]2O)c(-c2ccc(O)c(O)c2)oc2cc(O)cc(O)c12 [HYPEROSIDE] | > 128 | > 128 | > 128 | 16 (≈ 34.5 µM) | > 128 |  | > 128 | > 128 | 32 (≈ 68.9 µM) | > 128 | > 128 | 3.07 | 0.07 | 0.1 | > 128 | 
Cc1ccc(CC(=O)OC[C@H]2O[C@@H](Oc3c(-c4ccc(O)c(O)c4)oc4cc(O)cc(O)c4c3=O)[C@H](OC(=O)Cc3ccc(C)cc3)[C@@H](O)[C@H]2O)cc1 | 4 (≈ 5.49 µM) | 8 (≈ 11 µM) | 2 (≈ 2.74 µM) | > 128 | 4 (≈ 5.49 µM) |  | 2 (≈ 2.74 µM) | 4 (≈ 5.49 µM) | > 128 | 8 (≈ 11 µM) | 2 (≈ 2.74 µM) | 10.5 | 2.69 | 2.21 | 16 (≈ 22 µM) | 
